Experimental findings from ChEMBL document CHEMBL1140681, “Structure-based design of alpha-amido aldehyde containing gluten peptide analogues as modulators of HLA-DQ2 and transglutaminase 2” (Bioorg Med Chem, 2007) are described below.

Experiment [1] in a line: Enhancement of antigen presentation in HLA-DQ2 homozygous B-lymphoblastoid VAVY cells. It counts as functional, cell-based, Homo sapiens. An outline of the steps:
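VAVY cells γ-irradiated (12,000 rads), pulsed with peptides for 10 h, washed by centrifugation, then co-cultured 1:1 with DQ2-αI-responsive polyclonal T cells for 48 h. [³H]thymidine (1 μCi/well) added for 18–24 h; incorporated radioactivity counted as a measure of surface peptide-DQ2 complexes; EC50 derived from titration.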

The next experiment relates to VAVY. Description: Induction of cell proliferation in HLA-DQ2 homozygous B-lymphoblastoid VAVY cells at 10 uM after overnight incubation. It counts as functional, cell-based. As to conditions: Homo sapiens. An outline of the steps:
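γ-Irradiated (12,000 rads) VAVY cells at 2×10^6 cells/ml pulsed with 10 μM peptide for 2 h or overnight, then washed out by centrifugation (800g, 3 min, 4°C). Re-suspended APCs (1×10^6/ml) co-cultured 48 h with equal volume of P28 TCL1 T cells (1×10^6/ml); [³H]thymidine 1 μCi/well for 18–24 h; proliferation by scintillation counting.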

The target in experiment [2] is T1, Protein-glutamine gamma-glutamyltransferase (Homo sapiens) (UniProt P21980).
T1 sequence (whole entry): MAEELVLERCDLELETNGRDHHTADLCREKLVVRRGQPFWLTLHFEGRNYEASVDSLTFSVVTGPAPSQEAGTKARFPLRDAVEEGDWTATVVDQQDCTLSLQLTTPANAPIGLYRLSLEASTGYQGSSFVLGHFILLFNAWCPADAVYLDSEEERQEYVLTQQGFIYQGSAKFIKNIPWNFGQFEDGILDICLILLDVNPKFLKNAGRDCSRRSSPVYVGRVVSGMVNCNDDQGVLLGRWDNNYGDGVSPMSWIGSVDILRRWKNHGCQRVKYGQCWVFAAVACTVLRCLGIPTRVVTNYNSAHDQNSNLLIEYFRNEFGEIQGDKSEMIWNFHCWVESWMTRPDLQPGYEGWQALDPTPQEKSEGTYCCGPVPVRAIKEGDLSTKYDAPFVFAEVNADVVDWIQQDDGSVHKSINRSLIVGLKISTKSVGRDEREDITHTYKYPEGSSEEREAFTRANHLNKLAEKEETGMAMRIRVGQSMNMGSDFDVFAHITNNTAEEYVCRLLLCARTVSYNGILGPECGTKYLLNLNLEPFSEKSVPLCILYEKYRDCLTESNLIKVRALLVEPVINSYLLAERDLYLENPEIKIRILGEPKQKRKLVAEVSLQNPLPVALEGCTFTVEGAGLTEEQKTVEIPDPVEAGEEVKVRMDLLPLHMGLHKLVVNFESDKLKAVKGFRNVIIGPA
In words: Inhibition of human recombinant TG2 at 100 uM.

For experiment [3], the target named is T2, Protein-glutamine gamma-glutamyltransferase (Homo sapiens, UniProt P21980).
T2 sequence (P21980 whole entry): T1 sequence (whole entry)
Description: Inhibition of human recombinant TG2. The essentials:
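Continuous spectrophotometric coupled deamidation assay with recombinant human TG2: MOPS buffer pH 7.2 with CaCl2, EDTA, α-ketoglutarate, glutamate dehydrogenase and NADH; Z-Gln-Gly substrate (10–40 mM); reaction started by adding TG2. Velocities from linear regression; Ki by non-linear fitting of velocity vs ZQG to Michaelis-Menten with Vmax fixed at the uninhibited value.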

Experiment [4] concerns the target T1, Protein-glutamine gamma-glutamyltransferase (Homo sapiens). In words: Inhibition of human recombinant TG2 at 500 uM.
Experiment [5] has the same target. Description: Inhibition of human recombinant TG2 at 750 uM.

Calls of active or inactive are those of the source. The rule behind the calls is not given here. Square brackets hold non-standard residues; d marks the D form. Peptide text beside a SMILES is read from it. * marks the point of attachment. 5FAM = O=C1OC2(c3ccc(O)cc3Oc3cc(O)ccc32)c2ccc(C(=O)*)cc21; Orn = NCCC[C@H](N)C(=O)O; Dab = NCC[C@H](N)C(=O)O; Dap = NC[C@H](N)C(=O)O; Glyoxylyl = O=CC(=O)*

In the case of `CC(C)C[C@H](NC(=O)c1ccc2c(c1)C(=O)OC21c2ccc(O)cc2Oc2cc(O)ccc21)C(=O)N[C@@H](CCC(N)=O)C(=O)N1CCC[C@H]1C(=O)N[C@@H](Cc1ccccc1)C(=O)N1CCC[C@H]1C(=O)N[C@@H](CCC(N)=O)C(=O)N1CCC[C@H]1C(=O)N[C@@H](CCC(=O)O)C(=O)N[C@@H](CC(C)C)C(=O)N1CCC[C@H]1C(=O)N[C@@H](Cc1ccc(O)cc1)C(=O)O` (5FAM-LQPFPQPELPY-OH), the EC50 (as a rule, the concentration that produces a half-maximal response) in experiment [1] stood at 3.3 µM.
For the compound `CC(C)C[C@H](NC(=O)c1ccc2c(c1)C(=O)OC21c2ccc(O)cc2Oc2cc(O)ccc21)C(=O)N[C@@H](CCC(N)=O)C(=O)N[C@@H](CC(C)C)C(=O)N[C@@H](CCC(N)=O)C(=O)N1CCC[C@H]1C(=O)N[C@@H](Cc1ccccc1)C(=O)N1CCC[C@H]1C(=O)N[C@@H](CCC(N)=O)C(=O)N1CCC[C@H]1C(=O)N[C@@H](CCC(=O)O)C(=O)N[C@@H](CC(C)C)C(=O)N1CCC[C@H]1C(=O)N[C@@H](Cc1ccc(O)cc1)C(=O)N1CCC[C@H]1C(=O)N[C@@H](CCC(N)=O)C(=O)N1CCC[C@H]1C(=O)N[C@@H](CCC(=O)O)C(=O)N[C@@H](CC(C)C)C(=O)N1CCC[C@H]1C(=O)N[C@@H](Cc1ccc(O)cc1)C(=O)O` (5FAM-LQLQPFPQPELPYPQPELPY-OH), in experiment [1], the EC50 amounted to 0.016 µM.
Take `CC(C)C[C@H](NC(=O)c1ccc2c(c1)C(=O)OC21c2ccc(O)cc2Oc2cc(O)ccc21)C(=O)N[C@@H](CCC(N)=O)C(=O)N1CCC[C@H]1C(=O)N[C@@H](Cc1ccccc1)C(=O)N1CCC[C@H]1C(=O)N[C@@H](CNC(=O)C=O)C(=O)N1CCC[C@H]1C(=O)N[C@@H](CCC(=O)O)C(=O)N[C@@H](CC(C)C)C(=O)N1CCC[C@H]1C(=O)N[C@@H](Cc1ccc(O)cc1)C(=O)O` (5FAM-LQPFP[Dap](Glyoxylyl)PELPY-OH): the result in the experiment on VAVY was Active. Also, the EC50 in experiment [1] was 1 µM.
Consider `CC(=O)NCC[C@H](NC(=O)[C@@H]1CCCN1C(=O)[C@H](CCC(N)=O)NC(=O)[C@@H]1CCCN1C(=O)c1ccc2c(c1)C(=O)OC21c2ccc(O)cc2Oc2cc(O)ccc21)C(=O)N[C@@H](CC(C)C)C(=O)N1CCC[C@H]1C(=O)N[C@@H](Cc1ccccc1)C(=O)O` (5FAM-PQP[Dab](Ac)LPF-OH), for which, in experiment [2], the result was inactive.
Take `CC(C)C[C@H](NC(=O)[C@H](CCNC(=O)C=O)NC(=O)[C@@H]1CCCN1C(=O)[C@H](CCC(N)=O)NC(=O)[C@@H]1CCCN1)C(=O)N1CCC[C@H]1C(=O)N[C@@H](Cc1ccccc1)C(=O)O` (H-PQP[Dab](Glyoxylyl)LPF-OH): in experiment [3], the inhibition constant Ki (usually a measure of affinity in units of concentration, obtained from inhibition or displacement) was found to be 40 µM.
Turning to `CC(C)C[C@H](NC(=O)[C@H](CNC(=O)C=O)NC(=O)[C@@H]1CCCN1C(=O)[C@H](CCC(N)=O)NC(=O)[C@@H]1CCCN1)C(=O)N1CCC[C@H]1C(=O)N[C@@H](Cc1ccccc1)C(=O)O` (H-PQP[Dap](Glyoxylyl)LPF-OH), in experiment [3], the Ki stood at 300 µM.
For the compound `CC(C)C[C@H](NC(=O)[C@H](CCCCNC(=O)C=O)NC(=O)[C@@H]1CCCN1C(=O)[C@H](CCC(N)=O)NC(=O)[C@@H]1CCCN1)C(=O)N1CCC[C@H]1C(=O)N[C@@H](Cc1ccccc1)C(=O)O` (H-PQPK(Glyoxylyl)LPF-OH), the outcome in experiment [4] was inactive.
On to `CC(C)C[C@H](NC(=O)[C@H](NC(=O)C=O)NC(=O)[C@@H]1CCCN1C(=O)[C@H](CCC(N)=O)NC(=O)[C@@H]1CCCN1)C(=O)N1CCC[C@H]1C(=O)N[C@@H](Cc1ccccc1)C(=O)O`, for which the outcome in experiment [5] was inactive.
Regarding `CC(C)C[C@H](NC(=O)c1ccc2c(c1)C(=O)OC21c2ccc(O)cc2Oc2cc(O)ccc21)C(=O)N[C@@H](CCC(N)=O)C(=O)N[C@@H](CC(C)C)C(=O)N[C@@H](CCC(N)=O)C(=O)N1CCC[C@H]1C(=O)N[C@@H](Cc1ccccc1)C(=O)N1CCC[C@H]1C(=O)N[C@@H](CNC(=O)C=O)C(=O)N1CCC[C@H]1C(=O)N[C@@H](CCC(=O)O)C(=O)N[C@@H](CC(C)C)C(=O)N1CCC[C@H]1C(=O)N[C@@H](Cc1ccc(O)cc1)C(=O)N1CCC[C@H]1C(=O)N[C@@H](CNC(=O)C=O)C(=O)N1CCC[C@H]1C(=O)N[C@@H](CCC(=O)O)C(=O)N[C@@H](CC(C)C)C(=O)N1CCC[C@H]1C(=O)N[C@@H](Cc1ccc(O)cc1)C(=O)O` (5FAM-LQLQPFP[Dap](Glyoxylyl)PELPYP[Dap](Glyoxylyl)PELPY-OH), the EC50 in experiment [1] amounted to 0.039 µM.
As for `CC(C)C[C@H](NC(=O)[C@H](CCCNC(=O)C=O)NC(=O)[C@@H]1CCCN1C(=O)[C@H](CCC(N)=O)NC(=O)[C@@H]1CCCN1)C(=O)N1CCC[C@H]1C(=O)N[C@@H](Cc1ccccc1)C(=O)O` (H-PQP[Orn](Glyoxylyl)LPF-OH), in experiment [3], the inhibition constant (Ki) is 200 µM.
